From ChEMBL document CHEMBL1629542, “Epigallocatechin gallate inactivates clinical isolates of herpes simplex virus” (Antimicrob Agents Chemother, 2008)
The source made the active and inactive calls. The rule behind the calls is not given here.

Key:
Human alphaherpesvirus 2 [1] = test: Antiviral activity against Human herpesvirus 2 isolate P2 infected in African green monkey CV1 cells assessed as log reduction in viral titer at 100 uM within 10 mins; assay type: functional, CV-1
Outline: (§1)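 HSV-2 clinical isolates from clarified CV-1 supernatants were held with 100 μM EGCG for timed intervals, from 10 min onward. Surviving virus was titrated on CV-1 cells by 10-fold dilution and 5-day CPE scoring, with TCID50 by Reed-Muench. Values are mean ± SD, three experiments.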

Human alphaherpesvirus 2 [2] = test: Antiviral activity against Human herpesvirus 2 isolate P22 infected in African green monkey CV1 cells assessed as log reduction in viral titer at 100 uM within 10 mins; assay type: functional, CV-1
Outline: (§2)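 Time course: clarified CV-1 supernatant of HSV-2 (clinical isolates or strain 333) was exposed to 100 μM EGCG for increasing times. It was then titrated by tenfold dilution on CV-1 cells, three wells per dilution, for 5 days at 37°C with CPE read-out. Reed-Muench TCID50 was compared with the untreated titer. Mean of three separate experiments.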

Human alphaherpesvirus 2 [3] = test: Antiviral activity against Human herpesvirus 2 isolate P27 infected in African green monkey CV1 cells assessed as log reduction in viral titer at 100 uM within 10 mins; assay type: functional, CV-1; outline: as §2
Human alphaherpesvirus 2 [4] = test: Antiviral activity against Human herpesvirus 2 isolate P12 infected in African green monkey CV1 cells assessed as log reduction in viral titer at 100 uM within 20 mins; assay type: functional, CV-1; outline: as §1
Human alphaherpesvirus 2 [5] = test: Antiviral activity against Human herpesvirus 2 isolate P47 infected in African green monkey CV1 cells assessed as log reduction in viral titer at 100 uM within 20 mins; assay type: functional, CV-1; outline: as §2
Human alphaherpesvirus 1 [6] = test: Antiviral activity against Human herpesvirus 1 isolate P15 infected in African green monkey vero cells assessed as log reduction in viral titer at 100 uM after 40 to 60 mins; assay type: functional
Outline: (§3)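 In the time course, HSV-1 clinical isolates (clarified Vero supernatants) were exposed to 100 μM EGCG for varying times up to 60 min. Residual infectivity was then titrated on Vero cells by 5-day CPE endpoint with Reed-Muench calculation. Mean ± SD of three separate experiments.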

Human alphaherpesvirus 1 [7] = test: Antiviral activity against Human herpesvirus 1 isolate P25 infected in African green monkey vero cells assessed as log reduction in viral titer at 100 uM after 30 mins; assay type: functional; outline: as §3
Human alphaherpesvirus 1 [8] = test: Antiviral activity against Human herpesvirus 1 isolate P32 infected in African green monkey vero cells assessed as log reduction in viral titer at 100 uM after 30 mins; assay type: functional; outline: as §3
Human alphaherpesvirus 1 [9] = test: Antiviral activity against Human herpesvirus 1 isolate P56 infected in African green monkey vero cells assessed as log reduction in viral titer at 100 uM after 30 mins; assay type: functional; outline: as §3
Human alphaherpesvirus 1 [10] = test: Antiviral activity against Human herpesvirus 1 isolate P56 infected in African green monkey vero cells assessed as log reduction in viral titer at 100 uM within 10 mins; assay type: functional; outline: as §3
Human alphaherpesvirus 2 [11] = test: Antiviral activity against Human herpesvirus 2 strain 333 infected in African green monkey CV-1 cells assessed as log reduction in viral titer at 100 uM after 20 mins; assay type: functional; outline: as §2
Human alphaherpesvirus 1 [12] = test: Antiviral activity against Human herpesvirus 1 F1 assessed as damage of viral particle at 100 uM after 2 hrs by electron microscopy; assay type: functional, organism-based
Human alphaherpesvirus 1 [13] = test: Binding affinity to Envelope glycoprotein D in Human herpesvirus 1 F1 assessed as macromolecular complex formation by SDS-PAGE
Outline: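 Purified HSV-1 gB or gD (500 to 700 μg/ml) was incubated with EGCG (250 μg/ml; 545 μM) in 0.1 M potassium phosphate, pH 7.0, at 35°C for 24 h. Products were denatured at 50°C for 15 min in sample buffer and run on 6.5% SDS-PAGE. Bands were stained with Coomassie blue to detect higher-molecular-weight complexes.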

Human alphaherpesvirus 1 [14] = test: Antiviral activity against Human herpesvirus 1 isolate P38 infected in African green monkey vero cells assessed as reduction in viral titer; assay type: functional, organism-based; conditions: Human alphaherpesvirus 1, isolate P38, Vero
Outline: (§4)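 Laboratory HSV-1 F1 or patient-swab HSV-1 isolates were prepared as clarified Vero supernatants. They were incubated 1 h with a range of EGCG concentrations in RPMI 1640/1% FCS at pH 7.4. Titres were determined on Vero cells by 5-day CPE endpoint (Reed-Muench). IC99 was read graphically as 99% titre drop from untreated; mean ± SD, three experiments.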

Human alphaherpesvirus 1 [15] = test: Antiviral activity against Human herpesvirus 1 isolate P56 infected in African green monkey vero cells assessed as reduction in viral titer; assay type: functional, organism-based; conditions: Human alphaherpesvirus 1, isolate P56, Vero; outline: as §4
Human alphaherpesvirus 1 [16] = test: Antiviral activity against Human herpesvirus 1 isolate P42 infected in African green monkey vero cells assessed as log reduction in viral titer at 50 uM; assay type: functional; outline: as §4
Human alphaherpesvirus 1 [17] = test: Antiviral activity against Human herpesvirus 1 isolate P56 infected in African green monkey vero cells assessed as log reduction in viral titer at 50 uM; assay type: functional; outline: as §4
Human alphaherpesvirus 1 [18] = test: Antiviral activity against Human herpesvirus 1 isolate P25 infected in African green monkey vero cells assessed as reduction in viral titer at 100 uM; assay type: functional, organism-based; outline: as §4
Human alphaherpesvirus 1 [19] = test: Antiviral activity against Human herpesvirus 1 isolate P32 infected in African green monkey vero cells assessed as reduction in viral titer at 100 uM; assay type: functional, organism-based; outline: as §4
Human alphaherpesvirus 2 [20] = test: Antiviral activity against Human herpesvirus 2 isolate P12 infected in African green monkey CV1 cells assessed as log reduction in viral titer at 12.5 uM; assay type: functional, CV-1
Outline: (§5)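 HSV-2 patient-swab isolates were grown as clarified CV-1 supernatants and incubated 1 h with a range of EGCG concentrations (RPMI 1640/1% FCS, pH 7.4). They were titrated on CV-1 cells from 10-fold dilutions by 5-day CPE at 37°C, with Reed-Muench TCID50. IC99 was derived graphically as 99% reduction from zero-drug titre; mean ± SD, three experiments.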

Human alphaherpesvirus 2 [21] = test: Antiviral activity against Human herpesvirus 2 isolate P2 infected in African green monkey CV1 cells; assay type: functional, organism-based; conditions: Human alphaherpesvirus 2, isolate P2, CV-1; outline: as §5
Human alphaherpesvirus 2 [22] = test: Antiviral activity against Human herpesvirus 2 isolate P11 infected in African green monkey CV1 cells; assay type: functional, organism-based; conditions: Human alphaherpesvirus 2, isolate P11, CV-1; outline: as §5
Human alphaherpesvirus 2 [23] = test: Antiviral activity against Human herpesvirus 2 isolate P12 infected in African green monkey CV1 cells; assay type: functional, organism-based; conditions: Human alphaherpesvirus 2, isolate P12, CV-1; outline: as §5
Human alphaherpesvirus 2 [24] = test: Antiviral activity against Human herpesvirus 2 isolate P27 infected in African green monkey CV1 cells; assay type: functional, organism-based; conditions: Human alphaherpesvirus 2, isolate P27, CV-1
Outline: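 HSV-2 (clinical swab isolates or strain 333) was grown in CV-1 cells and used as clarified supernatant. Virus was exposed to graded EGCG for 1 h in RPMI 1640 with 1% FCS, pH 7.4. Tenfold dilutions were titrated on CV-1 cells, three wells each, 5 days at 37°C, scoring CPE. TCID50 was calculated by Reed-Muench. IC99 was read graphically as 99% titer drop from the zero-concentration titer. Mean of three experiments.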

Human alphaherpesvirus 2 [25] = test: Antiviral activity against Human herpesvirus 2 isolate P11 infected in African green monkey CV1 cells assessed as log reduction viral titer at 50 uM; assay type: functional, CV-1; outline: as §5
Human alphaherpesvirus 1 [26] = test: Antiviral activity against Human herpesvirus 1 isolate P15 infected in African green monkey vero cells assessed as log reduction in viral titer at 50 uM; assay type: functional; outline: as §4
Human alphaherpesvirus 1 [27] = test: Antiviral activity against Human herpesvirus 1 isolate P25 infected in African green monkey vero cells assessed as log reduction in viral titer at 50 uM; assay type: functional; outline: as §4
Human alphaherpesvirus 1 [28] = test: Antiviral activity against Human herpesvirus 1 isolate P32 infected in African green monkey vero cells assessed as log reduction in viral titer at 50 uM; assay type: functional; outline: as §4

SMILES: O=C(O[C@@H]1Cc2c(O)cc(O)cc2O[C@@H]1c1cc(O)c(O)c(O)c1)c1cc(O)c(O)c(O)c1 [EPIGALOCATECHIN GALLATE]
- FC (Human alphaherpesvirus 2 [1]): 2
- FC (Human alphaherpesvirus 2 [2]): 2
- FC (Human alphaherpesvirus 2 [3]): 2
- FC (Human alphaherpesvirus 2 [4]): 3
- FC (Human alphaherpesvirus 2 [5]): 3
- FC (Human alphaherpesvirus 1 [6]): 3
- FC (Human alphaherpesvirus 1 [7]): 2
- FC (Human alphaherpesvirus 1 [8]): 2
- FC (Human alphaherpesvirus 1 [9]): 2
- FC (Human alphaherpesvirus 1 [10]): 2
- FC (Human alphaherpesvirus 2 [11]): >=3
- Activity (Human alphaherpesvirus 1 [12]): Active
- Activity (Human alphaherpesvirus 1 [13]): Active
- IC99 (Human alphaherpesvirus 1 [14]): 48.2 µM
- IC99 (Human alphaherpesvirus 1 [15]): 18.3 µM
- FC (Human alphaherpesvirus 1 [16]): 2
- FC (Human alphaherpesvirus 1 [17]): 2
- Activity (Human alphaherpesvirus 1 [18]): Active
- Activity (Human alphaherpesvirus 1 [19]): Active
- FC (Human alphaherpesvirus 2 [20]): >=2
- IC99 (Human alphaherpesvirus 2 [21]): 12.3 µM
- IC99 (Human alphaherpesvirus 2 [22]): 12.5 µM
- IC99 (Human alphaherpesvirus 2 [23]): 12.5 µM
- IC99 (Human alphaherpesvirus 2 [24]): 12.1 µM
- FC (Human alphaherpesvirus 2 [25]): >4
- FC (Human alphaherpesvirus 1 [26]): 2
- FC (Human alphaherpesvirus 1 [27]): 2
- FC (Human alphaherpesvirus 1 [28]): 2
